Results on eight compounds are retold here after ChEMBL document CHEMBL1649352, “Catechin derivatives from Parapiptadenia rigida with in vitro wound-healing properties” (J Nat Prod, 2010).

By IC50 is commonly meant the midpoint of a concentration-inhibition curve.

Calls of active or inactive are those of the source. The calls are words filed in the database; no cut-off is given here.

Data set [1] has as its system Jurkat. Description: Inhibition of TNFalpha-induced NF-kappaB activation in human Jurkat cells at 10 to 55 uM after 24 hrs by electrophoretic mobility shift assay. Type of data set: cell-based. A digest of the protocol:
(§1)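 Jurkat T cells (3 × 10⁵ cells/mL) in RPMI 1640 with 10% FCS were preincubated 24 h with compound at 10, 20, 30 or 55 µM. They were then stimulated 1 h with rh-TNF-α 2.5 ng/mL. Nuclear extracts were probed with a [γ-³³P]-labelled NF-κB consensus oligonucleotide. Specificity was checked with a 100-fold molar excess of unlabelled oligo. Bands were quantified densitometrically by phosphorimager.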

For data set [2], the system named is NIH3T3. Put plainly: Antimigratory activity against Swiss albino mouse 3T3 cells assessed as increase of cell numbers at 1 to 20 uM after 12 hrs by scratch-wound assay. Type of data set: functional, cell-based. A digest of the protocol: (§2)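 Swiss 3T3 albino mouse fibroblasts, cultured in DMEM with 10% FCS and penicillin/streptomycin at 37 °C, 5% CO2. A scratch wound was made in the confluent monolayer. Compounds were tested at 1, 10 and 20 µM. PDGF 2 ng/mL served as positive control and a DMSO-only well as reference. The % increase in cells migrating and proliferating into the wounded area was read after 12 h. At least triplicate runs, mean ± SEM.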

Data set [3] relates to NIH3T3. Description: Antimigratory activity against Swiss albino mouse 3T3 cells assessed as increase of cell numbers at 10 uM after 12 hrs by scratch-wound assay. Type of data set: functional, cell-based. A digest of the protocol: as §2
Data set [4] deals with NIH3T3. Put plainly: Antimigratory activity against Swiss albino mouse 3T3 cells assessed as increase of cell numbers at 1 uM after 12 hrs by scratch-wound assay. The class given is functional, cell-based. A digest of the protocol: as §2
Data set [5] has as its system Jurkat. Description: Inhibition of TNF-alpha-induced NFkappaB activation in human Jurkat cells at 10 to 20 uM after 24 hrs by electrophoretic mobility shift assay. Type of data set: cell-based. A digest of the protocol: as §1
Data set [6] deals with Mitogen-activated protein kinase 14 (Homo sapiens, UniProt Q16539). Description: Inhibition of p38alpha after 1 hr by ELISA. Background: An ELISA detects its analyte on a solid surface through an enzyme-linked reagent.
Chain of Mitogen-activated protein kinase 14 (Q16539 whole entry): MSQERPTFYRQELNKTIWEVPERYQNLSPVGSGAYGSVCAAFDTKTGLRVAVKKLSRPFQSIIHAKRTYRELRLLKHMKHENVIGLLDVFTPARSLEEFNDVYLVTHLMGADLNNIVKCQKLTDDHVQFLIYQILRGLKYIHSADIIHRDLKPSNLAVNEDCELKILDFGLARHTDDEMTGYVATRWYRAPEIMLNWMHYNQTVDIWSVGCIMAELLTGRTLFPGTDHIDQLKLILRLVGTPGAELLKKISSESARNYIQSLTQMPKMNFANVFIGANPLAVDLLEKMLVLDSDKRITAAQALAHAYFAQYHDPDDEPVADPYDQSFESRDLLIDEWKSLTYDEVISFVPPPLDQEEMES
The test system of data set [7] is Jurkat. Description: Cytotoxicity against human Jurkat cells at 55 uM after 22 hrs by MTT assay. The class given is cell-based. Background: Tetrazolium assays rely on reduction of a dye to a coloured formazan, in cell work by metabolically active cells.
In data set [8] the test system is Jurkat. Description: Inhibition of TNF-alpha-induced NFkappaB activation in human Jurkat cells at 30 to 55 uM after 24 hrs by electrophoretic mobility shift assay. Type of data set: cell-based. A digest of the protocol: as §1
Data set [9] has as its system NIH3T3. Put plainly: Antimigratory activity against Swiss albino mouse 3T3 cells assessed as increase of cell numbers at 2 ng/ml after 12 hrs by scratch-wound assay. The class given is functional. A digest of the protocol: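 Swiss 3T3 albino mouse fibroblasts were grown in DMEM with 10% fetal calf serum and penicillin/streptomycin at 37 °C and 5% CO2, and a scratch wound was made in the monolayer. PDGF (2 ng/mL) was incubated for 12 h. Read-out was the % of cells that migrated into and proliferated in the wounded area, relative to a cells-plus-DMSO control. At least triplicate; mean ± SEM.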

Turning to `COc1c(O)cc([C@H]2Oc3cc(O)cc(O)c3C[C@@H]2O)cc1O`, the result in the data set with Jurkat [1] and in the data set on NIH3T3 [2] was Active.

Turning to `COc1ccc([C@H]2Oc3cc(O)cc(O)c3C[C@H]2OC(=O)c2cc(O)c(O)c(O)c2)cc1O`, the outcome in the data set with NIH3T3 [3] was inactive. The outcome in the data set on NIH3T3 [4] was Active.

Take `COc1cc([C@H]2CC(=O)Oc3cc(O)c4c(c32)O[C@H](c2cc(O)c(OC)c(O)c2)[C@@H](O)C4)ccc1O`: the result in the data set on NIH3T3 [2] and in the data set on Jurkat [5] was Active. The compound also returned an IC50 in data set [6] of 50.8 µM. In the data set with Jurkat [7], this compound came in with an Activity of 11%. Besides, the outcome in the data set on Jurkat [8] was inactive.

In the case of `O=C(O[C@@H]1Cc2c(O)cc(O)cc2O[C@@H]1c1cc(O)c(O)c(O)c1)c1cc(O)c(O)c(O)c1` [EPIGALOCATECHIN GALLATE], the outcome with Jurkat [1] and in the data set with NIH3T3 [2] was Active. The Activity in the data set on NIH3T3 [9] is 59.5%. The compound further yielded an IC50 in data set [6] of 2.21 µM.

In the case of `COc1cc(/C=C/C(=O)O[C@@H]2Cc3c(O)cc(O)cc3O[C@@H]2c2cc(O)c(O)c(O)c2)ccc1O`, the result in the data set on Jurkat [1] was Active.

In the case of `O=C(O[C@@H]1Cc2c(O)cc(O)cc2O[C@@H]1c1ccc(O)c(O)c1)c1cc(O)c(O)c(O)c1` [EPICATECHIN GALLATE], the result in the data set with NIH3T3 [3] was inactive. Also, in the data set with NIH3T3 [4], the result was Active. The midpoint of inhibition in data set [6], the IC50, lay at 1.47 µM.

`COc1c(O)cc([C@H]2Oc3cc(O)cc(O)c3C[C@H]2O)cc1O`: the result with Jurkat [1] was Active. It took 39.2 µM to reach half-maximal inhibition in data set [6] (IC50).

Take `COc1c(O)cc([C@H]2Oc3cc(O)cc(O)c3C[C@H]2OC(=O)c2cc(O)c(O)c(O)c2)cc1O`: the outcome in the data set with Jurkat [1] and in the data set with NIH3T3 [2] was Active.
